The results in this text go back to ChEMBL document CHEMBL1926514, “Pyridobenzothiazole derivatives as new chemotype targeting the HCV NS5B polymerase” (Bioorg Med Chem, 2012).

The source made the active and inactive calls. No cut-off for these calls is given here.

The test system of series [1] is Hepatitis C virus. As to the kind of experiment: Antiviral activity against HCV genotype 1b infected in human HuH5.2 cells assessed as inhibition of […] after 72 hrs by luciferase reporter gene assay. Type of series: functional, organism-based, Hepacivirus hominis. Conditions: Huh-5-2, 72 h. In a few lines:
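Four-step 1-to-5 dilution series were tested for 72 h at 37 °C, 5% CO₂. Cells were washed with PBS and lysed 5 min at room temperature, and luciferase luminescence was read as % of untreated controls. EC50 and EC90 came from dose–response curves; at least three independent experiments.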

Series [2] in a line: Cytotoxicity against human HuH5.2 cells after 72 hrs by MTS assay. It counts as cell-based, Huh-5-2. In a few lines:
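Metabolic activity was read as absorbance at 498 nm, with OD converted to % of untreated controls. CC50 came from the dose–response curve as 50% reduction of metabolic activity.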
(In general: Tetrazolium dyes change colour on reduction, which living cells bring about.)

In series [3] the test system is Hepatitis C virus. As to the kind of experiment: Inhibition of HCV genotype 1b recombinant NS5B Cdelta21 polymerase expressed in Escherichia coli assessed as [3H]UTP incorporation into RNA/RNA homopolymeric template (rA)40/(rU)20 after 40 mins by liquid scintillation counting. Also noted: species or system Hepatitis C virus subtype 1b. In a few lines:
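E. coli-expressed NS5BΔC21 (genotype 1b), purified on DEAE and heparin columns, was used at 25–50 nM. Buffer: 50 mM Tris–HCl pH 8.0, 1 mM DTT, 0.25 mg/mL BSA, 0.25 mM MnCl₂, with (rA)40/(rU)20 primer/template. Inhibitor was preincubated 5 min on ice with enzyme and RNA, then [³H]-UTP (37 Ci/mmol) was added for 40 min at 25 °C. Product was captured on DE-81 filters and counted by scintillation. IC50 is the mean of at least three experiments.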

For series [4], the system named is Hepatitis C virus. As to the kind of experiment: Inhibition of HCV genotype 1b recombinant NS5B Cdelta21 polymerase expressed in Escherichia coli assessed as [3H]UTP incorporation into RNA/RNA homopolymeric template (rA)40/(rU)20 at 10 uM after 40 mins by liquid scintillation counting in presence of increase concentration of RNA primer/template. Conditions: Hepatitis C virus subtype 1b. In a few lines: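 NS5BΔC21 [³H]-UTP incorporation assay on (rA)40/(rU)20 at 25 °C for 40 min, with DE-81 filter scintillation read-out. Inhibitor was held at a fixed subsaturating dose while the RNA primer/template was raised across two increasing doses; inhibitor was preincubated 5 min on ice with enzyme and RNA before UTP addition.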

For series [5], the system named is Hepatitis C virus. As to the kind of experiment: Inhibition of HCV genotype 1b recombinant NS5B Cdelta21 polymerase expressed in Escherichia coli assessed as [3H]UTP incorporation into RNA/RNA homopolymeric template (rA)40/(rU)20 at 10 uM after 40 mins by liquid scintillation counting in presence of increase concentration of UTP. The following applies: Hepatitis C virus subtype 1b. In outline: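 NS5BΔC21 [³H]-UTP incorporation assay on (rA)40/(rU)20 at 25 °C for 40 min, with filter-binding scintillation read-out. Inhibition was measured at varying UTP concentrations; inhibitor was preincubated 5 min on ice with enzyme and RNA template.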

On to `O=C(O)c1ccc(=O)n2c1sc1ccc(OC3CCCCC3)cc12`, for which the concentration for a half-maximal effect (EC50) (usually the concentration at which the effect is half-maximal) in series [1] is above 100 µM. The CC50 (usually the concentration that lowers cell viability or growth by half) at 72 h in series [2] was above 100 µM. Moreover, the IC50 (as a rule, the concentration at which inhibition is half-maximal) in series [3] is above 40 µM.

On to `O=C(O)c1cc(-c2ccccc2)c(=O)n2c1S(=O)(=O)c1ccc(OC3CCCCC3)cc1-2`, for which the inhibition entry in series [4] is “inactive”. The inhibition result in series [5] is “Active”. In addition, the concentration giving a half-maximal response (EC50) in series [1] came to 55.8 µM. In series [2], this molecule displayed a CC50 at 72 h above 100 µM. Moreover, the half-inhibitory concentration (IC50) in series [3] is 19 µM.

With `O=C(O)C1=CC(=C(c2ccc(O)c(C(=O)O)c2)c2ccc(O)c(C(=O)O)c2)C=CC1=O` [AURINTRICARBOXYLIC ACID], the half-inhibitory concentration (IC50) in series [3] was 15 µM.

For the molecule `CC(=O)c1cc(C(=O)O)c2sc3ccc(OC4CCCCC4)cc3n2c1=O`, the concentration giving a half-maximal response (EC50) in series [1] is above 100 µM. In series [2], this molecule showed a CC50 at 72 h above 100 µM. The concentration for half-maximal inhibition (IC50) in series [3] was above 40 µM.

`O=C(O)c1cc(-c2ccccc2)c(=O)n2c1sc1ccc(OC3CCCCC3)cc12`: the inhibition result in series [4] was “inactive”. Further, the inhibition entry in series [5] was “Active”. In series [1], the EC50 is above 100 µM. Besides, the CC50 at 72 h in series [2] was above 100 µM. Moreover, in series [3], the IC50 is 11 µM.

With `COc1ccc2sc3c(C(=O)O)cc(-c4ccccc4)c(=O)n3c2c1`, in series [1], the EC50 was determined as 51.2 µM. In series [2], this molecule returned a CC50 at 72 h of 51.8 µM. In addition, in series [3], the concentration for half-maximal inhibition (IC50) is above 40 µM.

In the case of `O=C(O)c1cc(C2CCCCC2)c(=O)n2c1sc1ccccc12`, in series [1], the half-maximal effective concentration (EC50) amounted to 53.5 µM. This molecule also yielded a CC50 at 72 h in series [2] above 100 µM. Moreover, in series [3], the IC50 is above 40 µM.

For the molecule `O=C(O)c1cc(-c2ccccc2)c(=O)n2c1sc1ccc(F)cc12`, the 50% effective concentration (EC50) in series [1] is above 100 µM. Also, in series [2], the 50% cytotoxic concentration (CC50) at 72 h is above 100 µM. In series [3], the IC50 is above 40 µM.

On to `O=C(O)c1cc(-c2ccccc2)c(=O)n2c1S(=O)(=O)c1ccc(F)cc1-2`, for which, in series [1], the EC50 is 66 µM. This molecule registered a CC50 at 72 h in series [2] above 100 µM. In series [3], the IC50 was above 40 µM.

With `O=C(O)c1cc(C2CCCCC2)c(=O)n2c1sc1ccc(OC3CCCCC3)cc12`, in series [4], the inhibition result was “inactive”. Also, the inhibition entry in series [5] was “Active”. Further, the concentration giving a half-maximal response (EC50) in series [1] is above 56.5 µM. In series [2], this molecule returned a half-maximal cytotoxic concentration (CC50) at 72 h above 56.5 µM. Moreover, the half-inhibitory concentration (IC50) in series [3] amounted to 23 µM.

As to `CC(C)CCOc1ccc2sc3c(C(=O)O)cc(-c4ccccc4)c(=O)n3c2c1`, in series [1], the concentration giving a half-maximal response (EC50) was found to be 54 µM. This molecule also had a half-maximal cytotoxic concentration (CC50) at 72 h in series [2] of 55 µM. Moreover, the IC50 in series [3] is above 40 µM.

For the molecule `COc1ccc2c(c1)-n1c(c(C(=O)O)cc(-c3ccccc3)c1=O)S2(=O)=O`, in series [1], the concentration for a half-maximal effect (EC50) came to 89.7 µM. The same molecule displayed a CC50 at 72 h in series [2] above 100 µM. Further, the IC50 in series [3] was above 40 µM.
